Experimental data reported in ChEMBL document CHEMBL2346497, “Synthesis of novel cognition enhancers with pyrazolo[5,1-c][1,2,4]benzotriazine core acting at γ-aminobutyric acid type A (GABA(A)) receptor” (Bioorg Med Chem, 2013).
pKi: −log10 of the molar value. Activity calls are given as the source filed them. No cut-off for these calls is given here.

Legend:
[1] = molecular target: T1, Gamma-aminobutyric acid receptor subunit alpha-5 (Homo sapiens) (UniProt P31644); experiment: Displacement of [3H]Ro15-1788 from recombinant GABA-A alpha5beta2gamma2 receptor benzodiazepine binding site (unknown origin) at 10 uM after 1 hr relative to control
T1 sequence (whole entry): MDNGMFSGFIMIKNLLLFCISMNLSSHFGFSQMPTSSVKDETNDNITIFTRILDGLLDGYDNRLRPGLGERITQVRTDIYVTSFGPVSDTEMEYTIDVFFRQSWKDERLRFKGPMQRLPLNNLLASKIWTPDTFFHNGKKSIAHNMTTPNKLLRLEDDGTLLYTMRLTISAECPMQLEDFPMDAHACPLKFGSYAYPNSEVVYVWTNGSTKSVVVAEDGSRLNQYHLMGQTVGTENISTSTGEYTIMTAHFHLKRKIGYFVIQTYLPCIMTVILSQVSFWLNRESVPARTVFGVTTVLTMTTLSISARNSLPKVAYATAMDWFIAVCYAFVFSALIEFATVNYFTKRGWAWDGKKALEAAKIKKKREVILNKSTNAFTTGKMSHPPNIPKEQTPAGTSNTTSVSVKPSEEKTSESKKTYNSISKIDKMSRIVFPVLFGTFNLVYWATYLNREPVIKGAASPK

Rattus norvegicus [2] = experiment: Induction of acetylcholine release in Harlan Wistar rat parietal cortex at 10 mg/kg, ip measured within 120 mins by microdialysis method; assay type: functional, organism-based; set-up: dose 10 mg/kg
Method in brief: (§1)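 Microdialysis in the parietal cortex of male Wistar rats, with a horizontal tube implanted at AP 0.5 mm and H 2.3 mm from bregma. One day after surgery the tube was perfused with Ringer containing physostigmine. After a 1 h settling period, 20-min fractions were collected into HCl. Drug was given ip in 1% CMC at time 0. ACh was measured by HPLC with electrochemical detection, n = 6 rats.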

Rattus norvegicus [3] = experiment: Procognitive effect in Harlan Wistar rat assessed as decrease in exploring time of unfamiliar rat during social investigatory behaviour at 1 to 10 mg/kg, po administered 30 mins prior to testing measured for 5 mins by social learning test relative to control; assay type: functional, organism-based
Rattus norvegicus [4] = experiment: Procognitive effect in Harlan Wistar rat assessed as exploring time of familiar rat during social investigatory behaviour at 1 mg/kg, po administered 30 mins prior to testing measured for 5 mins by social learning test (reference value: 27.6 secs); assay type: functional
[5] = Displacement of [3H]Ro15-1788 from GABA-A receptor benzodiazepine binding site in bovine cerebral cortex membranes after 1 hr; assay type: cell membranes, Bos taurus, Membrane
Rattus norvegicus [6] = experiment: Procognitive effect in Harlan Wistar rat assessed as exploring time of familiar rat during social investigatory behaviour at 10 mg/kg, po administered 30 mins prior to testing measured for 5 mins by social learning test (reference value: 27.6 secs); assay type: functional
Rattus norvegicus [7] = experiment: Procognitive effect in Harlan Wistar rat assessed as exploring time of familiar rat during social investigatory behaviour at 3 mg/kg, po administered 30 mins prior to testing measured for 5 mins by social learning test (reference value: 27.6 secs); assay type: functional
Mus musculus [8] = experiment: Neurotoxicity in CD1 albino mouse assessed as decrease in number of falls from rotating rod at 10 mg/kg, po by rota-rod test relative to control; assay type: toxicity, organism-based; set-up: dose 10 mg/kg, route oral; settings: in vivo, TDE = time-dependent effect
Method in brief: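 Motor coordination was tested on a rota-rod turning at 24 rpm in male CD-1 mice dosed po in 1% CMC. Falls within 30 s were counted at a pretest and at 15, 30, 45 and 60 min after dosing. Each value is the mean of five mice, compared with CMC-treated controls.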

[9] = molecular target: GABA A receptor alpha-2/beta-2/gamma-2 (Homo sapiens) (UniProt P47870+P18507+P47869); experiment: Displacement of [3H]Ro15-1788 from recombinant GABA-A alpha2beta2gamma2 receptor benzodiazepine binding site (unknown origin) at 10 uM after 1 hr relative to control; assay type: protein-complex assay
Method in brief: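 Membranes came from clonal mammalian cell lines expressing α1β2γ2, α2β2γ2 or α5β3γ2 receptors, grown in MEM/EBSS with 10% FCS at 37 °C. Membranes were resuspended in 10 mM potassium phosphate, pH 7.4, with 100 mM KCl. Assays used 1–2 nM [3H]Ro15-1788 and test compound from 10^-9 to 10^-5 M, at least six concentrations. Diazepam at 10^-5 M defined nonspecific binding. Incubation ran 1 h at 4 °C. Single-point % inhibition was measured at 10 µM, and Ki by curve fitting; n = 5, in duplicate.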

Mus musculus [10] = experiment: Anxiolytic activity in CD1 albino mouse assessed as increase in time spent in illuminated side at 3 to 10 mg/kg, po administered 30 mins prior to testing measured for 5 mins by light-dark box test; assay type: functional, organism-based
Method in brief: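 Light/dark box: two equal acrylic compartments, one lit by a 60 W lamp, joined by a floor-level opening. Male CD-1 mice were dosed po in 1% CMC 30 min before the test, then placed in the centre of the lit side facing away from the dark side. Over 5 min, transfers and time in the light side were recorded, n = 8 mice per group.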

Mus musculus [11] = experiment: Anticonvulsant activity in CD1 albino mouse assessed as protection against pentylenetetrazole-induced convulsions at 10 mg/kg, po administered 30 mins prior to pentylenetetrazole challenge measured over 30 mins (reference value: 7.1%); assay type: functional
Rattus norvegicus [12] = experiment: Induction of acetylcholine release in Harlan Wistar rat parietal cortex at 10 mg/kg, ip after 60 to 80 mins by microdialysis method; assay type: functional, organism-based; set-up: dose 10 mg/kg; method in brief: as §1

Cc1cnn2c1n[n+]([O-])c1ccc(OCc3ccncc3)cc12
inhibition [1]: 36%
Activity (Rattus norvegicus [2]): inactive
Activity (Rattus norvegicus [3]): inactive
Time (Rattus norvegicus [4]): 33.2 s
pKi [5]: 7.62
Time (Rattus norvegicus [6]): 41.4 s
Time (Rattus norvegicus [7]): 43.2 s
Activity (Mus musculus [8]): tde
inhibition [9]: 5%
Activity (Mus musculus [10]): inactive
Activity (Mus musculus [11]): 0%
Activity (Rattus norvegicus [12]): Active
